# Screening data (PubChem)
# Rows were chosen to be rich in hits. Some 4.2% of all compounds tested hit in one or more screens of this group.
# KCNQ1 inh – human KCNQ1 channel inhibition; CHO-K1 KCNQ1, FluxOR thallium flux fluorescence; hits give high values; B-score at 10 µM; hit rate 1.3% among 310,000; AID 2642;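 active = compounds whose thallium flux B-score, printed positive for inhibition, exceeds three library SD while starting fluorescence stays within three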;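 also: channel opened by potassium depolarization with thallium stimulus after 20 min compound exposure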
# hERG rescue – hERG (human) protection from proarrhythmic block; CHO-hERG, FluxOR thallium flux, dofetilide IC70 present; activation (rescue from dofetilide block), less the hit threshold, % at 10 µM; hit rate 0.51% among 310,000; AID 1511;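 active = activation above the mean of controls blocked by dofetilide plus 5 SD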;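 also: thallium influx through hERG after potassium depolarization seen as dye fluorescence rise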
# KCNQ1 pot – potentiators or activators of human KCNQ1 potassium channel; AID 2648; CHO-K1 KCNQ1, thallium flux FluxOR fluorescence; hits give high values; hit rate 0.35% among 310,000; B-score at 10 µM;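 active = fluorescence ratio B-score, a plate-corrected score, at least three library SD, with initial intensity B-score within 5 SD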
#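 Assay system: CHO-K1 cells stably expressing KCNQ1. Medium: assay buffer for compound exposure, DMSO matched across wells. Timing: 37 °C overnight plating, 90-min dark dye load, 20-min compound pretreatment. Signal: kinetic FluxOR fluorescence, 10 s baseline plus 110 s post-stimulus.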
# AI-2 QS modul – modulators of Vibrio harveyi AI-2 quorum sensing system | Vibrio harveyi JMH597 AI-2 luminescence/OD600 ratio, 9 h; hits give low values; strain lacks LuxN and CqsS sensors; 0 = neutral-control median | activity change, % at 7.5 µM | hit rate 0.4% among 300,000; in the data active = activity change below about -75%, passing the limit was not always enough;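 also: luminescence divided by OD600 gain over 9 h not by final OD600 alone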
# KCC2 mod – KCC2 (human) Cl- transport modulation. B-score of Tl+ flux slope (higher = more flux/activation; lower = inhibition) at 10 µM. hit rate 2.2% among 190,000. AID 1456. KCC2 cells, thallium flux FluoZin-2 fluorescence. Q9H2X9;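 active = thallium flux slope and its plate-corrected score both differing from the plate sample mean at a set confidence after two filtering rounds, in either direction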;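 also: slope of fluorescence scaled to starting intensity during 10 to 20 s after thallium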
# SUMO Mot1 rescue – blocks SUMOylation pathway, rescuing yeast Mot1-301 growth | hit rate 1% among 320,000 | S. cerevisiae Mot1-301 growth rescue, ATP luminescence, 38.5C; percent above DMSO median, 100 means doubled | growth rescue, % at 18.8 µM;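 active = every valid replicate shows activation above 250% relative to neutral control wells; inactive = the rest, any valid replicate at or below 250%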;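 also: OY570 slx delta 5 strain wells were the positive control but not used for scaling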
# KCNQ1 block val – confirmation of human KCNQ1 potassium channel inhibitors; shares compounds with KCNQ1 inh; KCNQ1 cell line, FluxOR thallium flux fluorescence; inhibition, % at 10 µM; hit rate 93% among 1,600; AID 588353;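 active = primary screen active, with duplicate mean exceeding buffer control mean plus 3 SD of buffer wells, cut at about 28% in these data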;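 also: 0% = buffer control ratio and 100% = XE991 inhibitor control ratio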
# CHO Tl flux – activity in parental CHO cells lacking KCNQ1; fluorescence ratio (Tl flux) at 10 µM; hit rate 21% among 1,600; parental CHO-K1, FluxOR thallium flux fluorescence ratio; hits give low values; zero means no signal rise above baseline; shares compounds with KCNQ1 inh;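 active = mean of duplicate thallium-flux fluorescence ratios in parental host cells more than 5 SD below the buffer control mean, cut at about 0.38 in these data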;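 also: ratio is peak minus minimum fluorescence divided by baseline fluorescence; actives read low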
# KCNQ1 ephys val – human KCNQ1 inhibition validated by electrophysiology; calls only at 10 µM; KCNQ1-CHO cells, automated patch clamp current; shares compounds with KCNQ1 inh; hit rate 20% among 490;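 active = KCNQ1 current drop exceeding 3 SD of negative control wells, seen in both duplicate runs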;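 also: steady state current during a 2 s step from -80 to +40 mV; negative values mean current inhibition and positive values mean potentiation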
# KCNQ2 inh – KCNQ1 inhibitor that also blocks rat KCNQ2 channel. shares compounds with KCNQ1 inh. KCNQ2 cells, FluxOR thallium flux fluorescence. inhibition, % at 10 µM. hit rate 71% among 1,600. AID 651746;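 active = mean percent inhibition of the KCNQ2 thallium signal more than 5 SD above the buffer-only control wells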;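 also: KCNQ2 expressed in CHO cells; 0% = buffer control wells and 100% = XE-991 inhibitor control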
# KCNQ1-KCNE1 inh – human KCNQ1/KCNE1 inhibition in KCNQ1 specificity screen; shares compounds with KCNQ1 inh; KCNQ1/KCNE1 cells, FluxOR thallium flux fluorescence; inhibition, % at 10 µM; hit rate 77% among 1,600; AID 652147;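 active = mean percent inhibition of duplicate wells above the buffer-only control mean plus 3 SD of those controls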;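 also: 0% = buffer only wells and 100% = XE-991 inhibitor control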
# The depositor's hits bear a star; i = inactive; · = not tested or not shown; + = active, no number.
SMILES,KCNQ1 inh,hERG rescue,KCNQ1 pot,AI-2 QS modul,KCC2 mod,SUMO Mot1 rescue,KCNQ1 block val,CHO Tl flux,KCNQ2 inh,KCNQ1-KCNE1 inh,others
Cc1ccc(C(=O)Nc2nc(=O)n(C(=O)CC(C)C)s2)cc1,6*,2,i,5,-2.2,0,34*,0.61,i,i,
COc1ccc(NC(=S)NNC(=O)c2ccc(S(=O)(=O)N3CCOCC3)cc2)cc1,i,0,i,19,2.4,12,·,·,·,·,
O=[N+]([O-])c1ccc(N=Nc2ncc[nH]2)cc1,i,-10,i,15,·,-11,·,·,·,·,
CN(CC(=O)NCc1ccc(F)cc1)CC(=O)Nc1ccc(Cl)c(C(F)(F)F)c1,8*,-17,i,30,·,24,104*,0.45,87%*,62%*,KCNQ1 ephys val=+
Cn1c(=O)c2c(ncn2CC(COCc2ccccc2)OCc2ccccc2)n(C)c1=O (stereo not given),i,-3,i,10,-0.12,-1,·,·,·,·,
Clc1ccc(CSc2ccc(-c3ccco3)nn2)cc1,i,-5,i,-35,0.26,-28,·,·,·,·,
CCN(CC)S(=O)(=O)c1ccc(C)c(NC(=S)Nc2cccc(S(=O)(=O)N3CCCCCC3)c2)c1,6*,-21,i,6,0.059,22,86*,0.4,87%*,89%*,
CCN(CC)CCN(C(=O)c1ccc(S(=O)(=O)N(C)C2CCCCC2)cc1)c1nc2c(C)cccc2s1,i,-9,i,2,·,-4,·,·,·,·,
Cc1cc2nc(CCN(C(=S)NCC(C)C)C3CCCC3)[nH]c2cc1C,8*,-11,i,42,-5.6*,-6,167*,0.43,101%*,i,KCNQ1 ephys val=i
O=c1c2c3c(sc2nc(NCCO)n1CCc1ccccc1)CCCCC3,6*,-14,i,-3,-1.5,20,67*,0.45,92%*,100%*,
Clc1cc(Cl)cc(C2=NCCC(c3ccccc3)O2)c1 (stereo not given),i,-6,i,35,0.96,15,·,·,·,·,
CCOC(=O)c1c(C)[nH]c(C)c1C(=O)CSc1nc2ccccc2c(=O)n1-c1ccc(C)cc1,6*,-8,i,21,-1.2,·,58*,0.5,i,58%*,
CSc1nsc(/C=C/Nc2ccc(C)cc2)c1C#N,7*,-10,i,i,-0.93,111,0,0.51,i,57%*,
O=C(CSc1nc2c(c(=O)n1-c1ccccc1)SCC2)N1CCOCC1,i,-7,i,20,-0.032,120,·,·,·,·,
Cc1nn(C)c(C)c1NC(=O)Nc1ccc(Cl)c(Cl)c1,6*,-21,i,21,0.095,176,77*,0.46,i,76%*,
CC1(C)Cc2c(cnn2-c2ccc(F)cc2)C(NC(=O)C2CCC2)C1 (stereo not given),8*,-6,i,-3,·,-1,103*,0.46,70%*,112%*,KCNQ1 ephys val=+
O=C(Nc1nc(-c2cccs2)c(C(=O)C(F)(F)F)s1)c1ccccc1,7*,-12,i,11,-2.5,-8,25*,0.48,i,i,
O=C(Nc1ccc(OC(F)(F)F)cc1)Nc1cccnc1,6*,-7,i,8,-0.03,-4,40*,0.48,i,i,
Cc1ccc(C)c(NC(=O)C2CCCN2/C=C/C(=O)C(F)(F)F)c1 (stereo not given),i,-12,i,23,0.85,7,·,·,·,·,
Cc1ccc([C@H]2C(C(=O)O)=C[C@@H](C(C)(C)C)N2S(=O)(=O)c2ccc(C)cc2)cc1,·,·,·,·,·,24,·,·,·,·,
COc1ccc(NC(=O)CN(C)C(=O)c2cc(CN3C(=O)c4ccccc4C3=O)ccc2OC)cc1,i,-16,i,30,·,1,·,·,·,·,
CCC1Sc2ccc(S(=O)(=O)Nc3ccc(OC)c(OC)c3)cc2NC1=O (stereo not given),7*,-10,i,13,·,-10,80*,0.48,69%*,i,
O=S(=O)(NCCSCc1ccc(Cl)cc1Cl)c1ccc2c(c1)OCCO2,7*,-1,i,3,-0.14,-4,129*,0.43,96%*,144%*,KCNQ1 ephys val=i
Cc1ccc(C(c2cc(Br)ccc2O)N2CCSCC2)cc1 (stereo not given),7*,-7,i,4,·,16,122*,0.42,107%*,136%*,
O=C(CN1C(=O)c2ccccc2S1(=O)=O)NCCSc1ccccc1,i,-8,i,-30,-3.1,·,·,·,·,·,
SMILES,KCNQ1 inh,hERG rescue,KCNQ1 pot,AI-2 QS modul,KCC2 mod,SUMO Mot1 rescue,KCNQ1 block val,CHO Tl flux,KCNQ2 inh,KCNQ1-KCNE1 inh,others
CCOC(=O)c1[nH]c2ccc(Br)cc2c1NC(=O)CCN1CCN(C(=O)OCC)CC1,i,-16,i,30,·,-7,·,·,·,·,
O=C(c1cnn2c(-c3ccccc3)cc(-c3ccccc3)nc12)N1CCN(Cc2ccccc2)CC1,7*,-13,i,-11,·,1,130*,0.31*,154%*,+,
CC1CC(C)CN(c2cc(N(C)CCO)c([N+](=O)[O-])c3nonc23)C1 (stereo not given),i,-10,i,28,0.12,-23,·,·,·,·,
c1csc(CNc2nc(-c3cccs3)nc3ccccc23)c1,6*,-14,i,35,0.13,21,112*,0.38,123%*,168%*,KCNQ1 ephys val=i
CC1CCN(c2oc(Cc3cccc4ccccc34)nc2C#N)CC1,8*,-8,i,27,·,-8,99*,0.39,101%*,112%*,
COc1cc2nc(=S)n3[nH]c(CCn4nc(C)cc4C)nc3c2cc1OC,i,-6,i,35,-0.36,·,·,·,·,·,
Nc1cccc2c1C(=O)N(CC(=O)NC13CC4CC(CC(C4)C1)C3)C2=O,i,-3,i,12,0.4,2,·,·,·,·,
CC(C)NC(=O)N(C)C[C@H]1Oc2ccc(NC(=O)Cc3ccccc3)cc2C(=O)N([C@H](C)CO)C[C@@H]1C,·,·,·,·,·,1,·,·,·,·,
CC(C)(C)c1nc(N2CCN(C(=O)c3ccco3)CC2)c2nnn(Cc3ccccc3)c2n1,7*,-9,i,55,-0.35,32,118*,0.39,105%*,132%*,KCNQ1 ephys val=i
